Data: ChEMBL document CHEMBL2311325, “New structure-activity relationship studies in a series of N,N-bis(cyclohexanol)amine aryl esters as potent reversers of P-glycoprotein-mediated multidrug resistance (MDR)” (Bioorg Med Chem, 2013)

Columns and labels:
[1] = biological target: ATP-dependent translocase ABCB1 (Homo sapiens, UniProt P08183); assay: Inhibition of P-glycoprotein in human doxorubicin-resistant K562 cells assessed as half maximal increase of pirarubicin accumulation by spectrofluorometric analysis; format: cell-based
P-glycoprotein (ABCB1) = P-glycoprotein (ABCB1) (Homo sapiens, UniProt P08183); assay: Inhibition of P-glycoprotein in human doxorubicin-resistant K562 cells assessed as maximal increase of pirarubicin accumulation by spectrofluorometric analysis relative to control; format: cell-based; settings: probe pirarubicin
K562 [2] = assay: Cytotoxicity against human doxorubicin-resistant K562 cells at 1 uM after 72 hrs by MTT assay; format: cell-based; settings: k562, 72 h
In short: (§1)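 Intrinsic cytotoxicity of compound alone (no doxorubicin) tested at 1.0 µM on K562 and K562/DOX cells. Cells in exponential growth (3-5 × 10^5 cells/mL) seeded at 3000 cells/well and incubated 72 h at 37 °C, 5% CO2. MTT added for a further 3 h, formazan dissolved in DMSO, absorbance read at 540 nm. Quadruplicate cultures.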

K562 [3] = assay: Cytotoxicity against human K562 cells at 1 uM after 72 hrs by MTT assay; format: cell-based; settings: k562, 72 h; in short: as §1
K562 [4] = assay: Reversal fold, ratio of doxorubicin IC50 for doxorubicin-resistant human K562 cells in absence of compound to doxorubicin IC50 for doxorubicin-resistant human K562 cells in presence of 0.1 uM of compound; format: functional
In short: (§2)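 K562/DOX cells seeded at 3000 cells/well and exposed to doxorubicin (0.001-10 µM) with or without modulator (0.1 or 1.0 µM; DMSO stocks diluted in complete medium) for 72 h at 37 °C, 5% CO2. Viability read by MTT (3 h, DMSO solubilization, 540 nm). Doxorubicin IC50 taken from plotted curves. RF = IC50 without modulator / IC50 with modulator. Quadruplicate cultures.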

K562 [5] = assay: Reversal fold, ratio of doxorubicin IC50 for doxorubicin-resistant human K562 cells in absence of compound to doxorubicin IC50 for doxorubicin-resistant human K562 cells in presence of 1 uM of compound; format: functional; in short: as §2

Chain of P-glycoprotein (ABCB1) (P08183 whole entry): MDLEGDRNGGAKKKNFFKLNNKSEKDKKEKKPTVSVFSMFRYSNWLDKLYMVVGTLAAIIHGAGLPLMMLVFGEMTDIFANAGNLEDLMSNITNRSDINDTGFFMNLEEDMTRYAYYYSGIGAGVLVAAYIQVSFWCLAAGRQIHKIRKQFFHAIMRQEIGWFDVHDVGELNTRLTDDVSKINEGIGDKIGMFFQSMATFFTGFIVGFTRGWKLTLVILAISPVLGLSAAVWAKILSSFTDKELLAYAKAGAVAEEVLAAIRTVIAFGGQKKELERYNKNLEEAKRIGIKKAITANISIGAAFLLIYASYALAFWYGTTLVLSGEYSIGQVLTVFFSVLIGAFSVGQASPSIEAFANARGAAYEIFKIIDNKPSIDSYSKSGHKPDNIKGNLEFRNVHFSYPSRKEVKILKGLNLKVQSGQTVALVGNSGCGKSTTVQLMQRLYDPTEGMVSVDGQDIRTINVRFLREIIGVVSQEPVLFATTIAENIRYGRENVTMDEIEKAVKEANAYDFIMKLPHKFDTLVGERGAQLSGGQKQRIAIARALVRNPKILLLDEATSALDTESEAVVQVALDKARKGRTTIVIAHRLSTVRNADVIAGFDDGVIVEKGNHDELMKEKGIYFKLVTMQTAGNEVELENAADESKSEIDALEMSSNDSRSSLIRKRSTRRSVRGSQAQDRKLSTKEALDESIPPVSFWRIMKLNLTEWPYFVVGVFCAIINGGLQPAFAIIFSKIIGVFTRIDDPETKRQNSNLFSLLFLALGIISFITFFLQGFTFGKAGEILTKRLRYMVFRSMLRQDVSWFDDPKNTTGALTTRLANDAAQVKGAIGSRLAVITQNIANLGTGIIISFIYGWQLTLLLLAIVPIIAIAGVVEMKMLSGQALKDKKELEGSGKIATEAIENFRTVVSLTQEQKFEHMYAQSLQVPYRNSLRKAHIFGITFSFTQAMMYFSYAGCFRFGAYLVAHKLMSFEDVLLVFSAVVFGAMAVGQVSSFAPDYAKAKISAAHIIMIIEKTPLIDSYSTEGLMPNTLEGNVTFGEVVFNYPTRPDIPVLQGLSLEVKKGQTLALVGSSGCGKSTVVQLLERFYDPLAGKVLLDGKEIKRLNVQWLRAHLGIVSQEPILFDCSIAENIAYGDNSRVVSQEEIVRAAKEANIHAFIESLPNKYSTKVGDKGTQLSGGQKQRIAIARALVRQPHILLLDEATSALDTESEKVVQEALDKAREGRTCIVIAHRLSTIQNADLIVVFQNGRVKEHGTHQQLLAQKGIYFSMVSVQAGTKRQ
Chain of ATP-dependent translocase ABCB1 (P08183 whole entry): as above

IC50 [1] [nM]	Emax (P-glycoprotein (ABCB1)) [%]	Compound	Activity (K562 [2])	Activity (K562 [3])	Ratio IC50 (K562 [4])	Ratio IC50 (K562 [5])
350	77	COc1cc(CCC(=O)O[C@H]2CC[C@@H](N(C)[C@H]3CC[C@H](OC(=O)c4cc(OC)c(OC)c(OC)c4)CC3)CC2)cc(OC)c1OC (mixture of isomers)				
180	90	COc1cc(/C=C/C(=O)O[C@H]2CC[C@@H](N(C)[C@H]3CC[C@@H](OC(=O)C4c5ccccc5-c5ccccc54)CC3)CC2)cc(OC)c1OC				
80	81	COc1cc(/C=C/C(=O)O[C@H]2CC[C@@H](N(C)[C@H]3CC[C@H](OC(=O)C4c5ccccc5-c5ccccc54)CC3)CC2)cc(OC)c1OC (mixture of isomers)	Non-toxic	Non-toxic	2.3	5
	70	COc1ccc(C(C#N)(CCCNCc2c3ccccc3cc3ccccc23)C(C)C)cc1OC (centres undefined)				
92	85	COc1cc(/C=C/C(=O)O[C@H]2CC[C@H](N(C)[C@H]3CC[C@@H](OC(=O)c4cc(OC)c(OC)c(OC)c4)CC3)CC2)cc(OC)c1OC (mixture of isomers)				7.7
30	80	COc1cc(/C=C/C(=O)O[C@H]2CC[C@@H](N(C)[C@H]3CC[C@@H](OC(=O)c4cc(OC)c(OC)c(OC)c4)CC3)CC2)cc(OC)c1OC				9.8
20	99	COc1cc(C#CC(=O)O[C@H]2CC[C@@H](N(C)[C@H]3CC[C@H](OC(=O)c4cc(OC)c(OC)c(OC)c4)CC3)CC2)cc(OC)c1OC (mixture of isomers)	Non-toxic	Non-toxic	2	8.5
320	81	COc1cc(/C=C/C(=O)O[C@H]2CC[C@H](N(C)[C@H]3CC[C@H](OC(=O)c4cc(OC)c(OC)c(OC)c4)CC3)CC2)cc(OC)c1OC				9.2
70	99	COc1cc(C#CC(=O)O[C@H]2CC[C@H](N(C)[C@H]3CC[C@H](OC(=O)c4cc(OC)c(OC)c(OC)c4)CC3)CC2)cc(OC)c1OC	Non-toxic	Non-toxic	0.6	1.9
150	99	COc1cc(/C=C/C(=O)O[C@H]2CC[C@H](N(C)[C@H]3CC[C@@H](OC(=O)C4c5ccccc5-c5ccccc54)CC3)CC2)cc(OC)c1OC (mixture of isomers)				
50	89	COc1cc(C#CC(=O)O[C@H]2CC[C@@H](N(C)[C@H]3CC[C@@H](OC(=O)C4c5ccccc5-c5ccccc54)CC3)CC2)cc(OC)c1OC				
1100	76	COc1cc(CCC(=O)O[C@H]2CC[C@@H](N(C)[C@H]3CC[C@@H](OC(=O)c4cc(OC)c(OC)c(OC)c4)CC3)CC2)cc(OC)c1OC				
610	76	COc1cc(CCC(=O)O[C@H]2CC[C@H](N(C)[C@H]3CC[C@H](OC(=O)c4cc(OC)c(OC)c(OC)c4)CC3)CC2)cc(OC)c1OC				
130	76	COc1ccc(C(C(=O)O[C@H]2CC[C@H](N(C)[C@H]3CC[C@@H](OC(=O)C#Cc4cc(OC)c(OC)c(OC)c4)CC3)CC2)c2ccc(OC)cc2)cc1 (mixture of isomers)				
80	89	COc1ccc(C(C#N)(CCC(=O)O[C@H]2CC[C@@H](N(C)[C@H]3CC[C@H](OC(=O)/C=C/c4cc(OC)c(OC)c(OC)c4)CC3)CC2)C(C)C)cc1OC (mixture of isomers)	Non-toxic	Non-toxic	3	10.7
140	74	COc1ccc(C(C(=O)O[C@H]2CC[C@H](N(C)[C@H]3CC[C@H](OC(=O)C#Cc4cc(OC)c(OC)c(OC)c4)CC3)CC2)c2ccc(OC)cc2)cc1				

The next lines start with the compound.

Compound	IC50 [1] [nM]	Emax (P-glycoprotein (ABCB1)) [%]	Activity (K562 [2])	Activity (K562 [3])	Ratio IC50 (K562 [4])	Ratio IC50 (K562 [5])
COc1ccc(C(C(=O)O[C@H]2CC[C@@H](N(C)[C@H]3CC[C@H](OC(=O)C#Cc4cc(OC)c(OC)c(OC)c4)CC3)CC2)c2ccc(OC)cc2)cc1 (mixture of isomers)	20	99				
COc1cc(C#CC(=O)O[C@H]2CC[C@@H](N(C)[C@H]3CC[C@@H](OC(=O)c4cc(OC)c(OC)c(OC)c4)CC3)CC2)cc(OC)c1OC	70	99	Non-toxic	Non-toxic	2.3	4.5
COc1cc(C#CC(=O)O[C@H]2CC[C@H](N(C)[C@H]3CC[C@H](OC(=O)C4c5ccccc5-c5ccccc54)CC3)CC2)cc(OC)c1OC	500	77				
COc1ccc(C(C(=O)O[C@H]2CC[C@@H](N(C)[C@H]3CC[C@@H](OC(=O)C#Cc4cc(OC)c(OC)c(OC)c4)CC3)CC2)c2ccc(OC)cc2)cc1 (mixture of isomers)	120	94				
COc1ccc(C(C#N)(CCC(=O)O[C@H]2CC[C@@H](N(C)[C@H]3CC[C@@H](OC(=O)/C=C/c4cc(OC)c(OC)c(OC)c4)CC3)CC2)C(C)C)cc1OC (some centres undefined)	150	99				
COc1cc(/C=C/C(=O)O[C@H]2CC[C@@H](N(C)[C@H]3CC[C@H](OC(=O)c4cc(OC)c(OC)c(OC)c4)CC3)CC2)cc(OC)c1OC	12	98				20.3
COc1ccc(C(C#N)(CCC(=O)O[C@H]2CC[C@H](N(C)[C@H]3CC[C@@H](OC(=O)/C=C/c4cc(OC)c(OC)c(OC)c4)CC3)CC2)C(C)C)cc1OC (mixture of isomers)	240	88				
COc1cc(C#CC(=O)O[C@H]2CC[C@@H](N(C)[C@H]3CC[C@H](OC(=O)C4c5ccccc5-c5ccccc54)CC3)CC2)cc(OC)c1OC (mixture of isomers)	120	96				
COc1ccc(C(C#N)(CCC(=O)O[C@H]2CC[C@H](N(C)[C@H]3CC[C@H](OC(=O)/C=C/c4cc(OC)c(OC)c(OC)c4)CC3)CC2)C(C)C)cc1OC (some centres undefined)	140	99				
COc1cc(/C=C/C(=O)O[C@H]2CC[C@H](N(C)[C@H]3CC[C@H](OC(=O)C4c5ccccc5-c5ccccc54)CC3)CC2)cc(OC)c1OC	75	94	Non-toxic	Non-toxic	2	2.9
COc1cc(C#CC(=O)O[C@H]2CC[C@H](N(C)[C@H]3CC[C@@H](OC(=O)c4cc(OC)c(OC)c(OC)c4)CC3)CC2)cc(OC)c1OC (mixture of isomers)	80	98	Non-toxic	Non-toxic	1.6	1.5
COc1cc(C#CC(=O)O[C@H]2CC[C@H](N(C)[C@H]3CC[C@@H](OC(=O)C4c5ccccc5-c5ccccc54)CC3)CC2)cc(OC)c1OC (mixture of isomers)	290	91				
COc1cc(CCC(=O)O[C@H]2CC[C@H](N(C)[C@H]3CC[C@@H](OC(=O)c4cc(OC)c(OC)c(OC)c4)CC3)CC2)cc(OC)c1OC (mixture of isomers)	630	75				
